What is called IC50 is the concentration that gives 50% inhibition.

Molecules are shown by their SMILES.

System in the first assay: not listed separately
Put plainly: Inhibition of DNA-PK isolated from human HeLa cell extract assessed as reduction in p53 Ser15 phosphorylation by chemiluminescence assay. The class given is cell-free.
For the compound `CN1CCN(CC(=O)Nc2ccc(-c3cccc4c(=O)cc(N5CCOCC5)[nH]c34)c3oc4ccccc4c23)CC1`, the IC50 was found to be 116 nM.
The same measure, in the same setting: for `CC(C)NC(=O)CN1CCN(CC(=O)Nc2ccc(-c3cccc4c(=O)cc(N5CCOCC5)[nH]c34)c3oc4ccccc4c23)CC1` the value was 55 nM; for `C[C@@H]1CN(CCC(=O)Nc2ccc(-c3cccn4c(=O)cc(N5CCOCC5)nc34)c3oc4ccccc4c23)C[C@H](C)O1`, 70 nM.
Still for that read-out and setting: for `COCCN1CCN(CC(=O)Nc2ccc(-c3cccc4c(=O)cc(N5CCOCC5)[nH]c34)c3sc4ccccc4c23)CC1` the value was 33 nM.
On the same count and under the same terms, for `C[C@@H]1CN(CC(=O)Nc2ccc(-c3cccn4c(=O)cc(N5CCOCC5)nc34)c3oc4ccccc4c23)C[C@H](C)O1` the value was 15 nM; for `O=C(CN1CCOCC1)Nc1ccc(-c2cccn3c(=O)cc(N4CCOCC4)nc23)c2sc3ccccc3c12`, 8 nM; for `COCCN1CCN(CC(=O)Nc2ccc(-c3cccc4c(=O)cc(N5CCOCC5)[nH]c34)c3oc4ccccc4c23)CC1`, 68 nM.
`C[C@@H]1CN(CC(=O)Nc2ccc(-c3cccc4c(=O)cc(N5CCOCC5)[nH]c34)c3oc4ccccc4c23)C[C@H](C)O1`: the IC50 was found to be 37 nM.
On the same count and under the same terms, for `O=C(CN1CCOCC1)Nc1ccc(-c2cccn3c(=O)cc(N4CCOCC4)nc23)c2oc3ccccc3c12` the value was 59 nM; for `O=C(CN1CCN(CCO)CC1)Nc1ccc(-c2cccn3c(=O)cc(N4CCOCC4)nc23)c2sc3ccccc3c12`, 19 nM.
On the same count and under the same terms, for `O=C(CN1CCN(CCO)CC1)Nc1ccc(-c2cccn3c(=O)cc(N4CCOCC4)nc23)c2oc3ccccc3c12` the value was 17 nM; for `O=C(CN1CCN(CCOCCO)CC1)Nc1ccc(-c2cccn3c(=O)cc(N4CCOCC4)nc23)c2sc3ccccc3c12`, 51 nM; for `O=C(CCNCC1CCCO1)Nc1ccc(-c2cccn3c(=O)cc(N4CCOCC4)nc23)c2sc3ccccc3c12` (stereo not given), 77 nM.
Still for that read-out and setting: for `O=C(CCN1CCOCC1)Nc1ccc(-c2cccn3c(=O)cc(N4CCOCC4)nc23)c2oc3ccccc3c12` the value was 77 nM.
With `O=C(CN1CCOCC1)Nc1ccc(-c2cccc3c(=O)cc(N4CCOCC4)[nH]c23)c2oc3ccccc3c12`, the IC50 was 112 nM.

Another assay concerns HeLa. As to the kind of experiment: Potentiation of ionizing radiation-induced cytotoxicity in human HeLa cells assessed as dose modification ratio at 0.5 uM pretreated 1 hr before 2 Gy ionizing radiation by Giemsa staining relative untreated control. The class given is functional. A digest of the protocol: (§1)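 HeLa cells seeded in six-well dishes and left overnight at 37 °C/5% CO2. Compound or vehicle given 1 h before a single 2 Gy X-ray dose, then incubated overnight. Medium replaced without compound and cells grown 6-8 days. Colonies Giemsa-stained and counted automatically. DMR is % survival at 2 Gy without compound divided by % survival at 2 Gy with compound.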
As for `CN1CCN(CC(=O)Nc2ccc(-c3cccc4c(=O)cc(N5CCOCC5)[nH]c34)c3oc4ccccc4c23)CC1`, the Ratio was determined as 1.6.
Still for that read-out and setting: for `CC(C)NC(=O)CN1CCN(CC(=O)Nc2ccc(-c3cccc4c(=O)cc(N5CCOCC5)[nH]c34)c3oc4ccccc4c23)CC1` the value was 1.6; for `C[C@@H]1CN(CCC(=O)Nc2ccc(-c3cccn4c(=O)cc(N5CCOCC5)nc34)c3oc4ccccc4c23)C[C@H](C)O1`, 4.1; for `COCCN1CCN(CC(=O)Nc2ccc(-c3cccc4c(=O)cc(N5CCOCC5)[nH]c34)c3sc4ccccc4c23)CC1`, 8.2.
Take `C[C@@H]1CN(CC(=O)Nc2ccc(-c3cccn4c(=O)cc(N5CCOCC5)nc34)c3oc4ccccc4c23)C[C@H](C)O1`: the Ratio was found to be 3.
Still for that read-out and setting: for `O=C(CN1CCOCC1)Nc1ccc(-c2cccn3c(=O)cc(N4CCOCC4)nc23)c2sc3ccccc3c12` the value was 9.9; for `COCCN1CCN(CC(=O)Nc2ccc(-c3cccc4c(=O)cc(N5CCOCC5)[nH]c34)c3oc4ccccc4c23)CC1`, 1.4.
Still for that read-out and setting: for `C[C@@H]1CN(CC(=O)Nc2ccc(-c3cccc4c(=O)cc(N5CCOCC5)[nH]c34)c3oc4ccccc4c23)C[C@H](C)O1` the value was 1.6; for `O=C(CN1CCOCC1)Nc1ccc(-c2cccn3c(=O)cc(N4CCOCC4)nc23)c2oc3ccccc3c12`, 2.3; for `O=C(CN1CCN(CCO)CC1)Nc1ccc(-c2cccn3c(=O)cc(N4CCOCC4)nc23)c2sc3ccccc3c12`, 13.6.
In the case of `O=C(CN1CCN(CCO)CC1)Nc1ccc(-c2cccn3c(=O)cc(N4CCOCC4)nc23)c2oc3ccccc3c12`, the Ratio was 5.8.
As for `O=C(CN1CCN(CCOCCO)CC1)Nc1ccc(-c2cccn3c(=O)cc(N4CCOCC4)nc23)c2sc3ccccc3c12`, the Ratio was found to be 8.3.
`O=C(CCNCC1CCCO1)Nc1ccc(-c2cccn3c(=O)cc(N4CCOCC4)nc23)c2sc3ccccc3c12` (stereo not given): the Ratio is listed as 4.3.
The same measure, in the same setting: for `O=C(CCN1CCOCC1)Nc1ccc(-c2cccn3c(=O)cc(N4CCOCC4)nc23)c2oc3ccccc3c12` the value was 6.3; for `O=C(CN1CCOCC1)Nc1ccc(-c2cccc3c(=O)cc(N4CCOCC4)[nH]c23)c2oc3ccccc3c12`, 1.6.

The next assay relates to HeLa. As to the kind of experiment: Potentiation of ionizing radiation-induced cytotoxicity in human HeLa cells assessed as dose modification ratio at 0.1 uM pretreated 1 hr before 2 Gy ionizing radiation by Giemsa staining relative untreated control. The class given is functional. A digest of the protocol: as §1
In the case of `CN1CCN(CC(=O)Nc2ccc(-c3cccc4c(=O)cc(N5CCOCC5)[nH]c34)c3oc4ccccc4c23)CC1`, the Ratio worked out at 1.2.
The same measure, in the same setting: for `CC(C)NC(=O)CN1CCN(CC(=O)Nc2ccc(-c3cccc4c(=O)cc(N5CCOCC5)[nH]c34)c3oc4ccccc4c23)CC1` the value was 1.4.
In the case of `C[C@@H]1CN(CCC(=O)Nc2ccc(-c3cccn4c(=O)cc(N5CCOCC5)nc34)c3oc4ccccc4c23)C[C@H](C)O1`, the Ratio worked out at 0.9.
Consider `COCCN1CCN(CC(=O)Nc2ccc(-c3cccc4c(=O)cc(N5CCOCC5)[nH]c34)c3sc4ccccc4c23)CC1`, for which the Ratio is 1.2.
The same measure, in the same setting: for `C[C@@H]1CN(CC(=O)Nc2ccc(-c3cccn4c(=O)cc(N5CCOCC5)nc34)c3oc4ccccc4c23)C[C@H](C)O1` the value was 1.
With `O=C(CN1CCOCC1)Nc1ccc(-c2cccn3c(=O)cc(N4CCOCC4)nc23)c2sc3ccccc3c12`, the Ratio is given as 3.5.
Still for that read-out and setting: for `COCCN1CCN(CC(=O)Nc2ccc(-c3cccc4c(=O)cc(N5CCOCC5)[nH]c34)c3oc4ccccc4c23)CC1` the value was 1.1; for `C[C@@H]1CN(CC(=O)Nc2ccc(-c3cccc4c(=O)cc(N5CCOCC5)[nH]c34)c3oc4ccccc4c23)C[C@H](C)O1`, 1.1.
`O=C(CN1CCOCC1)Nc1ccc(-c2cccn3c(=O)cc(N4CCOCC4)nc23)c2oc3ccccc3c12`: the Ratio is on record as 1.4.
Same read-out and setting: for `O=C(CN1CCN(CCO)CC1)Nc1ccc(-c2cccn3c(=O)cc(N4CCOCC4)nc23)c2sc3ccccc3c12` the value was 1.4; for `O=C(CN1CCN(CCO)CC1)Nc1ccc(-c2cccn3c(=O)cc(N4CCOCC4)nc23)c2oc3ccccc3c12`, 1.3.
The same measure, in the same setting: for `O=C(CN1CCN(CCOCCO)CC1)Nc1ccc(-c2cccn3c(=O)cc(N4CCOCC4)nc23)c2sc3ccccc3c12` the value was 1; for `O=C(CCNCC1CCCO1)Nc1ccc(-c2cccn3c(=O)cc(N4CCOCC4)nc23)c2sc3ccccc3c12` (stereo not given), 4.3.
For `O=C(CCN1CCOCC1)Nc1ccc(-c2cccn3c(=O)cc(N4CCOCC4)nc23)c2oc3ccccc3c12`, the Ratio is listed as 1.3.
The same measure, in the same setting: for `O=C(CN1CCOCC1)Nc1ccc(-c2cccc3c(=O)cc(N4CCOCC4)[nH]c23)c2oc3ccccc3c12` the value was 1.1.
